The results in this text go back to ChEMBL document CHEMBL4261575, “Structure-guided approach identifies a novel class of HIV-1 ribonuclease H inhibitors: binding mode insights through magnesium complexation and site-directed mutagenesis studies” (Medchemcomm, 2018).

In general, pIC50 refers to −log10 of the IC50, conventionally taken in molar units.

SMILES strings stand for the structures. pIC50: −log10 of the molar value. Calls of active or inactive are those of the source. The rule behind the calls is not given here. A value given as a limit tells only on which side of the number the result lay.

The target in test [1] is Human immunodeficiency virus type 1 reverse transcriptase (Human immunodeficiency virus 1) (UniProt Q72547). As to the kind of experiment: Inhibition of HIV1 reverse transcriptase RNase H activity using 18-nucleotide 3'-fluorescein-labeled RNA/5'-[…]-labeled DNA hybrid as substrate assessed as remaining activity at 100 uM after 1 hr by fluorescence assay relative to control. In outline: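 Wild-type RT (20 ng) RNase H reaction in Tris-HCl pH 7.8 buffer with 6 mM MgCl2, 1 mM DTT and 80 mM KCl. Substrate was 0.25 μM fluorescein/dabcyl RNA/DNA hybrid, with compound at 100 μM. Incubation 1 h at 37 °C, EDTA stop, fluorescence at 490/528 nm. Activity is given as percentage of control.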

For test [2], the target named is Human immunodeficiency virus type 1 reverse transcriptase (Human immunodeficiency virus 1, UniProt Q72547). As to the kind of experiment: Inhibition of HIV1 reverse transcriptase RNase H activity using 18-nucleotide 3'-fluorescein-labeled RNA/5'-[…]-labeled DNA hybrid as substrate after 1 hr by fluorescence assay. The method, boiled down: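 Polymerase-independent RNase H assay with 20 ng wild-type RT in 50 mM Tris-HCl pH 7.8, 6 mM MgCl2, 1 mM DTT and 80 mM KCl. Substrate was 0.25 μM RNA/DNA hybrid with a fluorescein-labelled RNA and a dabcyl-labelled DNA. Inhibitor was diluted in water over increasing concentrations. Incubation 1 h at 37 °C, stopped with EDTA, read at 490/528 nm. IC50 was averaged over three independent experiments.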

Test [3] is described as follows: Selectivity ratio of IC50 for HIV1 group M subtype B reverse transcriptase p66 R448A mutant RNase H activity to IC50 for HIV1 reverse transcriptase RNase H activity.
The target in test [4] is Human immunodeficiency virus type 1 reverse transcriptase (Human immunodeficiency virus 1, UniProt Q72547, A502F). The test is described as follows: Inhibition of HIV1 group M subtype B reverse transcriptase p66 A502F mutant RNase H activity using 18-nucleotide 3'-fluorescein-labeled RNA/5'-[…]-labeled DNA hybrid as substrate after 1 hr by fluorescence assay. On the set-up: species or system HIV-1 group M. In outline:
(§1)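 Mutations were introduced into the p66 subunit of subtype B RT. Enzyme amounts were set within the linear range: R448A 37.5 ng, N474A 62.5 ng, A502F 100 ng, R557A 75 ng. Buffer was 50 mM Tris-HCl pH 7.8, 6 mM MgCl2, 1 mM DTT, 80 mM KCl, with 0.25 μM fluorescein/dabcyl hybrid and water-diluted inhibitor. Incubation 1 h at 37 °C, EDTA stop, read at 490/528 nm.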

Test [5] in a line: Binding affinity to Mg2+ at 3 x 10^-5 M to 8 x 10^-5 M by UV-Vis spectrophotometric method. In outline: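 UV-vis spectrophotometric titration of the compound in absolute ethanol with MgCl2, read in a quartz cuvette with a 1 cm path. MgCl2 was diluted in absolute ethanol to 13 stock solutions spanning 4 10–5 to 0.2 M (stock concentrations). Spectra were recorded across increasing Mg2+ levels, and isosbestic points were used to judge complexation equilibria. Each experiment was done in triplicate.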

Test [6] deals with Human immunodeficiency virus type 1 reverse transcriptase (Human immunodeficiency virus 1, UniProt Q72547, R557A). As to the kind of experiment: Inhibition of HIV1 group M subtype B reverse transcriptase p66 R557A mutant RNase H activity using 18-nucleotide 3'-fluorescein-labeled RNA/5'-[…]-labeled DNA hybrid as substrate after 1 hr by fluorescence assay. Further details: species or system HIV-1 group M. The method, boiled down:
as §1

The nature of test [7]: Selectivity ratio of IC50 for HIV1 group M subtype B reverse transcriptase p66 R557A mutant RNase H activity to IC50 for HIV1 reverse transcriptase RNase H activity.
Test [8] in a line: Selectivity ratio of IC50 for HIV1 group M subtype B reverse transcriptase p66 A502F mutant RNase H activity to IC50 for HIV1 reverse transcriptase RNase H activity.
Test [9] addresses Human immunodeficiency virus type 1 reverse transcriptase (Human immunodeficiency virus 1, UniProt Q72547, R448A). As to the kind of experiment: Inhibition of HIV1 group M subtype B reverse transcriptase p66 R448A mutant RNase H activity using 18-nucleotide 3'-fluorescein-labeled RNA/5'-[…]-labeled DNA hybrid as substrate after 1 hr by fluorescence assay. On the set-up: species or system HIV-1 group M. The method, boiled down: as §1

Test [10] has as its target Human immunodeficiency virus type 1 reverse transcriptase (Human immunodeficiency virus 1, UniProt Q72547, N474A). The test is described as follows: Inhibition of HIV1 group M subtype B reverse transcriptase p66 N474A mutant RNase H activity using 18-nucleotide 3'-fluorescein-labeled RNA/5'-[…]-labeled DNA hybrid as substrate after 1 hr by fluorescence assay. On the set-up: species or system HIV-1 group M. The method, boiled down:
as §1

In test [11] the test system is Human immunodeficiency virus 1. The test is described as follows: Antiviral activity against HIV1 assessed as inhibition of viral replication at 40 uM by cell-based assay. In kind it is functional, organism-based.
A short description of test [12]: Selectivity ratio of IC50 for HIV1 group M subtype B reverse transcriptase p66 N474A mutant RNase H activity to IC50 for HIV1 reverse transcriptase RNase H activity.

In the case of `Cc1ccc(C2CC2C(=O)NN)cc1` (centres undefined), the Activity in test [1] worked out at 83.5%. The molecule further had a pIC50 in test [2] of under 4.00.
As for `Cc1nc(N)sc1C(=O)N/N=C\c1ccc(O)c([N+](=O)[O-])c1`, the Activity in test [1] was 55%. Also, the pIC50 in [2] was under 4.00.
For `O=C(O)CC1CSc2ccccc2NC1=O` (centres undefined) the same measures were 76.5% and under 4.00.
For `CCOc1cc(/C=C2\NC(=O)NC2=O)c(Cl)cc1OC` the same measures were 70% and under 4.00.
For `COc1ccccc1/C=C/CN1CCNC(=O)C1CC(=O)O` (centres undefined) the same measures were 83.7% and under 4.00.
Turning to `CCCc1cc2c(cc1/C=C1\NC(=O)NC1=O)OCO2`, the pIC50 in test [2] is 4.04.
As to `CCCCC(CC)CN1C(=O)C(O)=C(C(C)=O)C1c1ccco1` (centres undefined), the Activity in test [1] came out at 77.5%. In test [2], this molecule had a pIC50 of under 4.00.
For `O=C(O)CCCC(=O)NC1CCCCCCC1` the same measures were 76.3% and under 4.00.
The matching figures for `CSCCC(NS(=O)(=O)c1ccc2c(c1)NC(=O)C(C)O2)C(=O)O` (centres undefined): 80.2% and under 4.00.
For `NC(=O)N(CCC(=O)O)c1ccc(Br)cc1` the same measures were 84.5% and under 4.00.
Consider `CCOc1ccc(/C=C2\SC(=O)NC2=O)cc1OCc1ccc(Cl)c(Cl)c1`, for which the Ratio IC50 in [3] was 1.4; in test [7], 2.5; in [8], 5.3; in test [12], over 59. The pIC50 in test [4] is 4.57; in [6], 4.90; in test [2], 5.29; in test [9] it was 5.15; in test [10], under 3.52. Also, in test [5], the outcome was inactive. In test [11], the inhibition result was “inactive”.
Regarding `CCN1C(=O)/C(=C/c2ccc(O)c([N+](=O)[O-])c2)SC1=S`, the Activity in test [1] amounted to 65.5%. The same molecule gave a negative logarithm of the IC50 (pIC50) in test [2] of under 4.00.
`CCOc1ccc(/C=C2\NC(=O)NC2=O)c(Cl)c1OC` showed a pIC50 in [2] of 4.07.
Take `CCOC(=O)C12CC(OC3CCCCC3)C1(c1ccccc1)NC(=O)C2=O` (centres undefined): the Activity in [1] came out at 80.4%. Moreover, the pIC50 in test [2] is under 4.00.
On to `CC(C)c1ccc(O)c(=O)c(O)c1` [BETA-THUJAPLICINOL], for which the Ratio IC50 amounted to 0.7 in test [3], 1.05 in test [7], 0.85 in test [8] and 0.5 in test [12]. Further, the pIC50 is 6.77 in [4], 6.68 in test [6], 6.85 in [9] and 7.00 in test [10].
`O=C(O)COc1ccc(/C=C2\NC(=O)NC2=O)cc1I`: the Activity in test [1] was found to be 67.5%. Further, the pIC50 in test [2] is under 4.00.
For `COC(=O)c1c(-c2cccs2)csc1NC(=O)C1CC=CCC1C(=O)O` (centres undefined) the same measures were 93% and under 4.00.
For `O=C(CSc1nc2ccccc2o1)Nc1ncn[nH]1` the same measures were 82.7% and under 4.00.
`CCC(C)Oc1ccc(/C=C2\NC(=O)NC2=O)cc1` (centres undefined) had a pIC50 in [2] of 4.28.
For `COc1cc(NC(=O)C2CC(=O)N=C(N)S2)cc(OC)c1` (centres undefined), the Activity in test [1] amounted to 74.5%. In [2], the pIC50 was under 4.00.
The matching figures for `Cc1ccc(C2NC(=O)C(O)=C2C(=O)c2cccs2)cc1` (centres undefined): 81.8% and under 4.00.
The matching figures for `Cc1cccc(OCC(=O)NC(Cc2ccccc2)C(=O)O)c1` (centres undefined): 87.2% and under 4.00.
As for `Cc1cc(/C=C2\SC(=N)NC2=O)c(C)n1-c1ccc(Cl)cc1`, in test [5], the outcome was inactive. Further, in [2], the pIC50 was 4.79.
Take `CCCOC(=O)CNc1n[nH]c(=O)[nH]c1=O`: the Activity in test [1] is 89.1%. In addition, the pIC50 in test [2] is under 4.00.
Turning to `Cc1cc(/C=C2\NC(=O)NC2=O)cc(C)c1OCc1cccc([N+](=O)[O-])c1`, the pIC50 in [2] is 4.75.
On to `NNC(=O)c1cccc(Cn2cc(Br)c([N+](=O)[O-])n2)c1`, for which the Activity in [1] is 94.6%. Further, in [2], the pIC50 was under 4.00.
For `O=C(O)C1Sc2[nH]c(=O)sc2C2c3ccccc3OC(=O)C12` (centres undefined) the same measures were 80% and under 4.00.
The matching figures for `O=C(OCCOCn1cc(Br)c(=O)[nH]c1=O)c1ccccc1`: 69.1% and under 4.00.
In turn, `O=C(N/N=C\c1cc([N+](=O)[O-])c(O)cc1O)c1ccccc1O` gave a pIC50 in test [2] of 4.30.
`COc1cc(N2CCCC2)c(OC)cc1/C=C1/NC(=O)NC1=O`: the Ratio IC50 is 1.2 in test [3], 2.2 in test [7], 3.5 in test [8] and over 32 in test [12]. Moreover, the pIC50 in [4] was 4.49; in test [6], 4.69; in test [2], 5.03; in [9], 4.96; in [10] it was under 3.52. Besides, the outcome in [5] was Active. In test [11], the inhibition result was “inactive”.
Take `CCOc1cccc(/C=C2\SC(=O)NC2=O)c1O`: the Activity in [1] is 60%. The molecule further showed a pIC50 in test [2] of under 4.00.
As to `COc1cccc(/C=C2\NC(=O)NC2=O)c1-c1ccc(OC(=O)Nc2ccccc2)cc1`, the pIC50 in test [2] was 4.55.
As for `C[S+]([O-])CCC(NS(=O)(=O)c1ccccc1)C(=O)O` (centres undefined), the Activity in test [1] was 86%. Also, the pIC50 in [2] was under 4.00.
With `O=C1NC(=O)/C(=C/c2ccc(Cl)c(Cl)c2)S1`, the Activity in [1] was determined as 80.5%. Also, in test [2], the pIC50 was under 4.00.
Take `COc1cc(/C=N/NC(=O)COc2cccc(C)c2)c(O)c([N+](=O)[O-])c1`: the Activity in test [1] was 59.4%. In test [2], the pIC50 is under 4.00.
For `Cc1cc(/C=C2\SC(N)=NC2=O)c(C)n1-c1ccc(F)cc1`, in test [5], the outcome was inactive. In test [2], this molecule showed a pIC50 of 4.91.
Consider `CC(Oc1ccc(C(C)(C)C)cc1)C(=O)NN` (centres undefined), for which the Activity in test [1] is 70.4%. For the same molecule, the pIC50 in [2] is under 4.00.
For `CC1=C(C(=O)O)N2C(=O)C(NC(=O)c3ccn(C)n3)C2SC1` (centres undefined) the same measures were 80% and under 4.00.
With `NNC(=O)C12CC3CC(C1)CC(n1cnc(Cl)n1)(C3)C2`, in test [1], the Activity was found to be 73.4%. In test [2], this molecule gave a pIC50 of under 4.00.
With `Cc1cc(/C=C2\NC(=O)NC2=O)c(C)n1-c1ccc(OCc2ccc(Cl)cc2Cl)cc1`, in test [5], the outcome was inactive. This molecule had a pIC50 in [2] of 5.06.
On to `CCc1nnc(NC(=O)C(=O)NCCOC(=O)c2ccccc2)s1`, for which the Activity in test [1] amounted to 77.9%. This molecule also showed a pIC50 in [2] of under 4.00.
As to `CC(=O)c1cc2c(cc1NC(=O)CCC(=O)O)OCO2`, the Activity in test [1] came to 89.5%. In addition, the negative-log IC50 (pIC50) in test [2] is under 4.00.
`COc1ccccc1NC(=O)C1CCCCC1(C)C(=O)O` (centres undefined) gave a pIC50 in test [2] of 4.21.
On the same count and under the same terms, as for `O=C1Nc2ccccc2/C1=N\NC(=O)c1ccc(O)cc1O`, the figure is 4.44.
